Data set [1] deals with DNA (cytosine-5)-methyltransferase 3B (Homo sapiens) (UniProt Q9UBC3). In words: Inhibition of human DNMT3B in human KG-1 cells expressing cmv-firefly luciferase assessed as increase in luminescence upto 10 uM incubated for 24 hrs by luciferase reporter gene assay relative to control. Format: cell-based. Particulars: dose microM <=10, time 24.0 hrs. The essentials: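 KG-1 cells stably carrying firefly luciferase (luc+) under a 50%-methylated CMV promoter, seeded at 20 000 cells/well. Treated 24 h with compound (3.2–10 µM) or DMSO. Luciferase quantified by One-Glo luminescence and expressed as fold induction over DMSO control. Mean of three experiments with standard error.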

Data set [2] in a line: Chemical stability of compound in DNMT3A-c enzyme buffer assessed as half life at 1 mM by HPLC analysis. Format: physicochemical. The essentials:
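Followed over 15 h by reverse-phase HPLC (H2O/acetonitrile gradient with 0.1% formic acid), detection at 250 nm. Remaining compound taken from HPLC peak area. Mean of at least two experiments.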

Data set [3] addresses DNA (cytosine-5)-methyltransferase 3A (Homo sapiens) (UniProt Q9Y6K1). In words: Inhibition of human DNMT3A catalytic domain expressed in Escherichia coli Rosetta-gamiTM 2(DE3) pLysS competent cells using biotinylated 6-FAM double strand DNA comprising unique CpG site […] incubated for 1 hrs by fluorescence based assay.
For data set [4], the target named is DNA (cytosine-5)-methyltransferase 3B (Homo sapiens) (UniProt Q9UBC3). In words: Inhibition of human DNMT3B in human KG-1 cells expressing cmv-firefly luciferase assessed as increase in luminescence at 5 uM incubated for 24 hrs by luciferase reporter gene assay relative to control. Format: cell-based. The essentials: (§1)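 KG-1 cells stably carrying firefly luciferase under a 50% methylated CMV promoter were seeded at 20 000 cells/well. They were exposed to compound (3.2–10 µM range) or DMSO for 24 h, then luciferase was quantified by One-Glo luminescence. Result is fold induction over DMSO control. Mean of three experiments with standard error.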
Background: In a reporter assay the amount or activity of a reporter protein is the signal.

The target of data set [5] is DNA (cytosine-5)-methyltransferase 3A (Homo sapiens) (UniProt Q9Y6K1). In words: Inhibition of human DNMT3A catalytic domain expressed in Escherichia coli Rosetta-gamiTM 2(DE3) pLysS competent cells using biotinylated 6-FAM double strand DNA comprising unique CpG site […] at 32 uM incubated for 1 hrs by fluorescence based assay.
The subject of data set [6] is KG-1. In words: Cytotoxicity against human KG-1 cells assessed as reduction in cell viability measured after 72 hrs by APTlite one step luminescence assay. Format: functional, cell-based. Particulars: KG-1, 72 h.
The subject of data set [7] is HCT-116. Kind of data set: Cytotoxicity against human HCT-116 cells assessed as reduction in cell viability measured after 72 hrs by APTlite one step luminescence assay. Format: functional, cell-based. Particulars: HCT-116, 72 h. The method, boiled down:
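KG-1 cells were seeded at 2x10^4 cells/ml in RPMI-1640 with 15% FCS, and HCT116 cells at 1.5x10^4 cells/ml in MEM with HEPES, L-glutamine and 10% FCS, at 37 °C, 5% CO2. Compound was given at 3.2x10-9 to 1x10-5 M on day 0 and again on days 2 and 3. ATP-luminescence read-out on day 4. EC50 is the concentration giving 50% viability loss versus untreated cells. Mean of at least two independent experiments run in duplicate.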

The target in data set [8] is DNA (cytosine-5)-methyltransferase 3B (Homo sapiens) (UniProt Q9UBC3). In words: Inhibition of human DNMT3B in human KG-1 cells expressing cmv-firefly luciferase assessed as increase in luminescence incubated for 24 hrs by luciferase reporter gene assay relative to control. Format: cell-based. Particulars: dose 3.2-10 µM. The method, boiled down: as §1

Calls of active or inactive are those of the source. The calls are words filed in the database; no cut-off is given here.

DNA (cytosine-5)-methyltransferase 3A (Homo sapiens), sequence (Q9Y6K1 whole entry, looked up, the tested form may be a part): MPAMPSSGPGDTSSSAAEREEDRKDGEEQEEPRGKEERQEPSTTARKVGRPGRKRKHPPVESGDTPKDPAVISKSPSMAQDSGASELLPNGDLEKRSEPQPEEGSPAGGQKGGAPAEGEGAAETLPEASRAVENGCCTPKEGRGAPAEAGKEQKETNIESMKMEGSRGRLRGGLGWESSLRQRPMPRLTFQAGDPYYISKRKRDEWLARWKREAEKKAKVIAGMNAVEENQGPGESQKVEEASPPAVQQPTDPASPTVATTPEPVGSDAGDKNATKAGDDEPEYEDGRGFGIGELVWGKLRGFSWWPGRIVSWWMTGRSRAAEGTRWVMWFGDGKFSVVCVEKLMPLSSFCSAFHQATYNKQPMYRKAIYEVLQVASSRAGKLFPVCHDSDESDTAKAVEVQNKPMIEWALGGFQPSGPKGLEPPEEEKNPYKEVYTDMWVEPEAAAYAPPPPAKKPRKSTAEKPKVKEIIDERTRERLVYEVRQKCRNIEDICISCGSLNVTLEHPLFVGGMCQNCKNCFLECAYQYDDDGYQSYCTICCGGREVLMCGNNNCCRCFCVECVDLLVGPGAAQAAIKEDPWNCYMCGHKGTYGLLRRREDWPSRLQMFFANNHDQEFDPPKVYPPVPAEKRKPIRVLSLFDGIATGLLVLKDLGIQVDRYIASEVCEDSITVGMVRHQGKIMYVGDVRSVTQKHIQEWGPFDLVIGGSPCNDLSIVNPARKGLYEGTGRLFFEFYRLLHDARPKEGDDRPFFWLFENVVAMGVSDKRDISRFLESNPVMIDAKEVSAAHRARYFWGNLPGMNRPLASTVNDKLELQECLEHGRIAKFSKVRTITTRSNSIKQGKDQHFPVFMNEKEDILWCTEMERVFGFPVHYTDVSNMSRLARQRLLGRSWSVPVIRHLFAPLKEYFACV

For `COc1ccc([N+](=O)[O-])c(C2Oc3ccccc3C(=O)C2(Cl)[N+](=O)[O-])c1` (stereo not given), in data set [1], the inhibition (commonly the relative decrease from the control value, in per cent) is “inactive”. Also, in data set [2], the half-life (in general, the time in which the quantity being followed falls by half) at 1000 µM was 3.4 h. In addition, in data set [3] (read-out: EC50), the EC50 (commonly the concentration that produces a half-maximal response) was determined as 4.4 µM.

In the case of `CC1([N+](=O)[O-])C(=O)c2ccccc2OC1c1ccccc1[N+](=O)[O-]` (stereo not given), the inhibition entry in data set [1] is “inactive”. Besides, the 50% effective concentration (EC50) in data set [3] (read-out: EC50) is greater than 40 µM.

On to `O=C1c2ccccc2OC(c2ccccc2[N+](=O)[O-])C1(Cl)[N+](=O)[O-]` (stereo not given), for which the inhibition entry in data set [1] was “inactive”. Moreover, in data set [2], the half-life at 1000 µM was 1 h. In data set [3] (read-out: EC50), the EC50 came to 4.4 µM. Further, the fold change (FC) in data set [4] came to 2.

Take `O=C1c2ccccc2OC(c2ccccc2[N+](=O)[O-])C1[N+](=O)[O-]` (stereo not given): the half-maximal effective concentration (EC50) result in data set [3] is given as “Not Active”. This compound registered an inhibition in data set [5] of 0%.

Consider `COc1ccc([N+](=O)[O-])c(C2Oc3ccccc3C(=O)C2[N+](=O)[O-])c1` (stereo not given), for which the concentration giving a half-maximal response (EC50) result in data set [3] is listed as “Not Active”. Further, the inhibition in data set [5] came to 0%.

`O=C1c2ccccc2OC(c2ccccc2)C1(Br)[N+](=O)[O-]` (stereo not given): the inhibition result in data set [1] is “inactive”. In addition, the half-maximal effective concentration (EC50) in data set [3] (read-out: EC50) came to 6.7 µM.

Turning to `O=C1c2ccccc2O[C@H](c2ccccc2F)[C@@]1(Br)[N+](=O)[O-]` (racemic), the inhibition result in data set [1] was “inactive”. Besides, in data set [3] (read-out: EC50), the EC50 amounted to 5.7 µM.

With `COc1ccc([N+](=O)[O-])c([C@H]2Oc3ccccc3C(=O)[C@]2(Br)[N+](=O)[O-])c1` (racemic), in data set [2], the half-life at 1000 µM was 7 h. Moreover, the EC50 is 5.3 µM in data set [3] (read-out: EC50), 12.9 µM in data set [6] and 8.1 µM in data set [7]. The Activity result in data set [8] was “Dose-dependent effect”.

In the case of `O=C1c2ccccc2OC(c2ccccc2[N+](=O)[O-])C1(I)[N+](=O)[O-]` (racemic), the inhibition result in data set [1] is “inactive”. The half-life at 1000 µM in data set [2] is greater than 15 h. In addition, in data set [3] (read-out: EC50), the concentration for a half-maximal effect (EC50) was found to be 2.8 µM.

`COc1ccc([N+](=O)[O-])c([C@H]2Oc3ccccc3C(=O)[C@@]2(Br)[N+](=O)[O-])c1` (racemic): the EC50 in data set [3] (read-out: EC50) was 4.7 µM; in data set [6], 18.6 µM. Further, the Activity entry in data set [8] is “Dose-dependent effect”.

With `O=C1c2ccccc2O[C@H](c2ccccc2[N+](=O)[O-])[C@@]1(Br)[N+](=O)[O-]` (racemic), the half-life at 1000 µM in data set [2] was 1.7 h. Further, the concentration for a half-maximal effect (EC50) in data set [3] (read-out: EC50) was 3.2 µM; in data set [6] it was 13 µM; in data set [7], 10.7 µM. Moreover, in data set [8], the Activity entry is “Dose-dependent effect”. In addition, in data set [4], the fold change (FC) amounted to 6.1.

For the compound `COc1ccc([N+](=O)[O-])c([C@H]2Oc3ccccc3C(=O)[C@]2(I)[N+](=O)[O-])c1` (racemic), in data set [1], the inhibition result was “inactive”. The half-life at 1000 µM in data set [2] was greater than 15 h. For the same compound, the EC50 in data set [3] (read-out: EC50) is 2 µM.

Turning to `O=C1c2ccccc2O[C@H](c2ccccc2[N+](=O)[O-])[C@]1(Br)[N+](=O)[O-]` (racemic), the half-life at 1000 µM in data set [2] was 0.7 h. For the same compound, the results for the EC50 in data set [3] (read-out: EC50), in data set [6] and in data set [7] were 5.1 µM, 5.3 µM and 12.4 µM, respectively. Moreover, in data set [8], the Activity result was “Dose-dependent effect”. Further, the fold change (FC) in data set [4] turned out to be 8.8.

Take `O=C1c2ccccc2OC(c2ccccc2)C1[N+](=O)[O-]` (trans isomer): the half-maximal effective concentration (EC50) result in data set [3] was “Not Active”. For the same compound, the inhibition in data set [5] is 0%.
